pIC50: −log10 of the molar value.
Experiments:
Rattus norvegicus [1] = assay: In vivo inhibition of angiotensin I induced pressor effect after iv administration in rats; format: functional
Procedure, shortened: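 Conscious, unrestrained male Sprague-Dawley rats (225-275 g) with aortic and vena caval catheters, recovered at least 2 weeks. […] Compound was given iv in water or 5% NaHCO3 and responses followed up to 70 min. Maximum inhibition was averaged over four rats per dose; ED50 was interpolated from the maximum-inhibition vs dose plot.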

[2] = target: T1, Angiotensin-converting enzyme (Oryctolagus cuniculus, UniProt P12822); assay: In vitro inhibition of angiotensin I converting enzyme in rabbit lung with hippuryl-histidyl-leucine as substrate; format: tissue-based; conditions: read-out: I50
T1 sequence (P12822 whole entry): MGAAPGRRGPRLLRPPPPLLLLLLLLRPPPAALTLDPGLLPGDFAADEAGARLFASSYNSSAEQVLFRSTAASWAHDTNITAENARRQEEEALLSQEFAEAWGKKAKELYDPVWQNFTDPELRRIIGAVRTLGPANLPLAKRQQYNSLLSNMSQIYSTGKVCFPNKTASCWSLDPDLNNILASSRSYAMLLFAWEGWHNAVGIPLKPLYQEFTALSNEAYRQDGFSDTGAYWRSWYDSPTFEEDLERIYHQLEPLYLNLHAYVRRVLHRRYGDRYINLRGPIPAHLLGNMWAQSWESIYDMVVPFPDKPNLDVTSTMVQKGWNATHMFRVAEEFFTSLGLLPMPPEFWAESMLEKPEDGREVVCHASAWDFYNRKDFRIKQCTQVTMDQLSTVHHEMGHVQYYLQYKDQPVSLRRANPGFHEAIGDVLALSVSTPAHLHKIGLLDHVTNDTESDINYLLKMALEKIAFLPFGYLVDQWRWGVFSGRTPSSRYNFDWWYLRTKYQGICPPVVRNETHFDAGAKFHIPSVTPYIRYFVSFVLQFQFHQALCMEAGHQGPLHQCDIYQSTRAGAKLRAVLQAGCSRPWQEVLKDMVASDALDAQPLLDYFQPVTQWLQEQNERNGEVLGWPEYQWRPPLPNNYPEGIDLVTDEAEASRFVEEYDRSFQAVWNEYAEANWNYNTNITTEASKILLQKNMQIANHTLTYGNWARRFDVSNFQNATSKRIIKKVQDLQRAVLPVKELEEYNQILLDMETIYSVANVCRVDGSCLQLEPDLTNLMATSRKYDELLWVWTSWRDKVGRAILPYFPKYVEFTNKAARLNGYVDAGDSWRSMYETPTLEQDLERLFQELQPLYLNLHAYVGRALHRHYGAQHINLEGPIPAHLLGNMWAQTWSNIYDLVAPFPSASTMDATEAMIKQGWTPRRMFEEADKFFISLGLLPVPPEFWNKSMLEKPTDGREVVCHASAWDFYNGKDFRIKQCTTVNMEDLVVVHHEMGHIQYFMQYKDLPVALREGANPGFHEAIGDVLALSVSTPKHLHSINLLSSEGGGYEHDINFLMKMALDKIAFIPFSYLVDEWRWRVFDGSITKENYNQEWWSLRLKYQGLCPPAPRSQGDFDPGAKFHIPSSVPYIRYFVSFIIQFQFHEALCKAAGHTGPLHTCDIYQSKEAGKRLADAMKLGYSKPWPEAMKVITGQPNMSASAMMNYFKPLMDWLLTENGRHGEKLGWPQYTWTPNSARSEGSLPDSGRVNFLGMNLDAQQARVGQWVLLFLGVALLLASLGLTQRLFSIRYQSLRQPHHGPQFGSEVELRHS
Procedure, shortened: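 Rabbit lung ACE with synthetic substrate hippurylhistidylleucine; the liberated hippuric acid was quantitated spectrophotometrically. Conditions follow the authors' earlier method.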

Rattus norvegicus [3] = assay: In vivo inhibition of angiotensin I induced pressor effect after po administration in rats; format: functional
Procedure, shortened: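 Oral dosing of conscious catheterized male Sprague-Dawley rats (225-275 g) in water, 5% NaHCO3 or 1% agar suspension. Angiotensin I (310 ng/kg iv) pressor responses were followed up to 280 min against pre-dose values, with four rats per dose. ED50 was interpolated from a plot of maximum inhibition vs dose.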

Rattus norvegicus [4] = assay: In vivo inhibition angiotensin I induced pressor effect after po administration of 5 umol/kg in rats; format: functional
Procedure, shortened: (§1)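 Normotensive catheterized male Sprague-Dawley rats (225-275 g), conscious and unrestrained. Compound was given orally at 5.0 µmol/kg in water, 5% NaHCO3 or 1% agar suspension. Angiotensin I (310 ng/kg iv) pressor responses were compared with pre-dose responses for up to 280 min. Maximum percent inhibition is the mean of four animals.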

Rattus norvegicus [5] = assay: In vivo inhibition angiotensin I induced pressor effect after (5 uML/kg) p.o. administration in rats; format: functional; procedure, shortened: as §1

| Compound | ED50 (Rattus norvegicus [1]) | pIC50 [2] | ED50 (Rattus norvegicus [3]) | inhibition in vivo at 5 µmol/kg (Rattus norvegicus [4]) | Inhibition (Rattus norvegicus [5]) |
| --- | --- | --- | --- | --- | --- |
| O=C(O)[C@@H]1CCCN1C(=O)[C@H](CCc1ccccc1)OP(=O)(O)CCCCc1ccccc1 | 29 µmol/kg | 6.19 | – | – | – |
| C[C@H](OP(=O)(O)CCCCc1ccccc1)C(=O)N1CCC[C@H]1C(=O)O | 0.75 µmol/kg | 7.23 | > 25 µmol/kg | – | – |
| CCCCCCCCCCP(=O)(O)O[C@@H](CCCCN)C(=O)N1CCC[C@H]1C(=O)O | 0.17 µmol/kg | 7.02 | – | 2% | – |
| CCCCC(C)CP(=O)(O)O[C@@H](CCCCN)C(=O)N1CCC[C@H]1C(=O)O (stereo not given in full) | 0.14 µmol/kg | 7.40 | – | 68% | – |
| CC(C)CCCP(=O)(O)O[C@@H](CCCCN)C(=O)N1CCC[C@H]1C(=O)O | 0.095 µmol/kg | 6.82 | – | 69% | – |
| N=C(N)NCCC[C@H](OP(=O)(O)CCCCc1ccccc1)C(=O)N1CCC[C@H]1C(=O)O | 0.12 µmol/kg | 7.72 | – | 40% | – |
| NCCCC[C@H](OP(=O)(O)CCCCc1ccc(F)cc1)C(=O)N1CCC[C@H]1C(=O)O | 0.067 µmol/kg | 7.51 | 0.89 µmol/kg | 81% | – |
| CCCCCCCCP(=O)(O)O[C@@H](CCCCN)C(=O)N1CCC[C@H]1C(=O)O | 0.091 µmol/kg | 7.42 | 1.4 µmol/kg | 83% | – |
| CCCCCCCP(=O)(O)O[C@@H](CCCCN)C(=O)N1CCC[C@H]1C(=O)O | 0.12 µmol/kg | 7.72 | 0.62 µmol/kg | 75% | – |
| NCCCC[C@H](OP(=O)(O)CCCCc1cccnc1)C(=O)N1CCC[C@H]1C(=O)O | 0.19 µmol/kg | 7.03 | – | 56% | – |
| CCCCCCCCCP(=O)(O)O[C@@H](CCCCN)C(=O)N1CCC[C@H]1C(=O)O | 0.13 µmol/kg | 7.51 | – | 23% | – |
| C[C@H](NP(=O)(O)CCCCc1ccccc1)C(=O)N1CCC[C@H]1C(=O)O | 0.05 µmol/kg | 7.92 | 25 µmol/kg | – | – |
| CCCC[C@H](OP(=O)(O)CCCCc1ccccc1)C(=O)N1CCC[C@H]1C(=O)O | > 1.4 µmol/kg | 6.74 | – | – | – |
| C[C@H](N[C@@H](CCc1ccccc1)C(=O)O)C(=O)N1CCC[C@H]1C(=O)O [ENALAPRILAT ANHYDROUS] | 0.033 µmol/kg | – | 5.13 µmol/kg | – | – |
| CCCCP(=O)(O)O[C@@H](CCCCN)C(=O)N1CCC[C@H]1C(=O)O | 0.091 µmol/kg | 7.02 | – | 27% | – |
| N=C(N)NCCCC[C@H](OP(=O)(O)CCCCc1ccccc1)C(=O)N1CCC[C@H]1C(=O)O | 0.045 µmol/kg | 8.21 | – | 48% | – |
| NCCCCC[C@H](OP(=O)(O)CCCCc1ccccc1)C(=O)N1CCC[C@H]1C(=O)O | > 1.5 µmol/kg | 6.96 | – | – | – |
| NCCCC[C@H](OP(=O)(O)CCc1ccccc1)C(=O)N1CCC[C@H]1C(=O)O | 0.217 µmol/kg | 6.72 | 1.39 µmol/kg | 65% | – |

| Compound | ED50 (Rattus norvegicus [1]) | pIC50 [2] | ED50 (Rattus norvegicus [3]) | inhibition in vivo at 5 µmol/kg (Rattus norvegicus [4]) | Inhibition (Rattus norvegicus [5]) |
| --- | --- | --- | --- | --- | --- |
| NCCCCC(CP(=O)(O)CCCCc1ccccc1)C(=O)N1CCC[C@H]1C(=O)O (stereo not given in full) | 0.18 µmol/kg | 7.07 | 35 µmol/kg | – | – |
| NCCCC[C@H](OP(=O)(O)CCCCC1CCCCC1)C(=O)N1CCC[C@H]1C(=O)O | 0.18 µmol/kg | 7.26 | 2.3 µmol/kg | 68% | – |
| CCCCCCP(=O)(O)O[C@@H](CCCCN)C(=O)N1CCC[C@H]1C(=O)O | 0.036 µmol/kg | 7.62 | 0.94 µmol/kg | 82% | – |
| C[C@H](CS)C(=O)N1CCC[C@H]1C(=O)O [CAPTOPRIL] | 0.092 µmol/kg | – | 0.73 µmol/kg | – | – |
| CCCCCP(=O)(O)O[C@@H](CCCCN)C(=O)N1CCC[C@H]1C(=O)O | 0.071 µmol/kg | 7.57 | – | 57% | – |
| NCCC[C@H](OP(=O)(O)CCCCc1ccccc1)C(=O)N1CCC[C@H]1C(=O)O | 1 µmol/kg | 6.41 | – | 28% | – |
| NCCCC[C@H](OP(=O)(O)CCCc1ccccc1)C(=O)N1CCC[C@H]1C(=O)O | 0.069 µmol/kg | 6.72 | 2.62 µmol/kg | 67% | – |
| CC(C)C[C@H](OP(=O)(O)CCCCc1ccccc1)C(=O)N1CCC[C@H]1C(=O)O | – | 5.42 | – | – | – |
| CCCCCC(C)P(=O)(O)O[C@@H](CCCCN)C(=O)N1CCC[C@H]1C(=O)O (stereo not given in full) | 0.13 µmol/kg | 7.21 | – | 29% | – |
| NCCCC[C@H](OP(=O)(O)CCCCCc1ccccc1)C(=O)N1CCC[C@H]1C(=O)O | 0.067 µmol/kg | 7.85 | – | 65% | – |
| NCCCC[C@H](OP(=O)(O)CCCCc1ccccc1)C(=O)N1CCC[C@H]1C(=O)O [CERONAPRIL] | 0.063 µmol/kg | 7.44 | 0.53 µmol/kg | – | 90% |
| C[C@H](CP(=O)(O)CCCCc1ccccc1)C(=O)N1CCC[C@H]1C(=O)O | – | 6.66 | – | – | – |
| CC(=O)NCCCC[C@H](OP(=O)(O)CCCCc1ccccc1)C(=O)N1CCC[C@H]1C(=O)O | < 1.4 µmol/kg | 6.74 | – | – | – |
| CC(=O)NCCC[C@H](OP(=O)(O)CCCCc1ccccc1)C(=O)N1CCC[C@H]1C(=O)O | 0.25 µmol/kg | 7.38 | – | 4% | – |
| N=C(N)NCCCCC[C@H](OP(=O)(O)CCCCc1ccccc1)C(=O)N1CCC[C@H]1C(=O)O | > 1.5 µmol/kg | 7.49 | – | – | – |
| NCCCC[C@H](NP(=O)(O)CCCCc1ccccc1)C(=O)N1CCC[C@H]1C(=O)O | 0.022 µmol/kg | 8.05 | 2.6 µmol/kg | – | – |
| CCOC(=O)[C@H](CCc1ccccc1)N[C@@H](C)C(=O)N1CCC[C@H]1C(=O)O | – | – | 0.46 µmol/kg | – | – |

Reference: ChEMBL document CHEMBL1123952, “(Phosphinyloxy)acyl amino acid inhibitors of angiotensin converting enzyme (ACE). 1. Discovery of (S)-1-[6-amino-2-[[hydroxy(4-phenylbutyl)phosphinyl]oxy]-1-oxohexyl]-L -proline a novel orally active inhibitor of ACE” (J Med Chem, 1988)
